Screening results deposited in PubChem by Johns Hopkins Ion Channel Center.
Only some compounds are listed: those with a hit (about 3.7% of all), similar ones and a draw of the others.
KCNK9 inh: inhibitors of human KCNK9 two-pore domain potassium channel; HEK293 KCNK9, FluxOR thallium flux fluorescence; active compounds read low; B-score at 10 µM; Q9NPC2; 310,000 tested, 1.2% active; AID 488922;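 active = ratio B-score over 3 SD below the library mean, with starting fluorescence within 5 SD of its mean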;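 note: negative B-score means less thallium flux so channel inhibition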
KCNQ1 inh: inhibitors of human KCNQ1 potassium channel. B-score at 10 µM. CHO-K1 KCNQ1, FluxOR thallium flux fluorescence; active compounds read high. 310,000 tested, 1.3% active. P51787;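 active = compounds whose thallium flux B-score, printed positive for inhibition, exceeds three library SD while starting fluorescence stays within three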;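 note: channel opened by potassium depolarization with thallium stimulus after 20 min compound exposure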
Kir21 inh: Kir2.1 (mouse) channel inhibition | HEK293-Kir2.1, FluxOR thallium flux fluorescence; active compounds read low | AID 1672 | B-score at 10 µM | 310,000 tested, 0.85% active;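 active = fluorescence ratio B-score at or below minus 3 SD of library scores, with starting-brightness B-score within 2 SD, cut at about -4.2 in these data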;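 note: channel flux triggered by added potassium and thallium sulfate stimulus; B-score of peak minus minimum fluorescence over baseline after thallium stimulus; more negative B-score means stronger Kir2.1 block with less thallium influx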
KCNK3 block: human KCNK3 channel inhibition, primary screen; O14649; CHO-KCNK3 thallium flux, FluxOR fluorescence; active compounds read low; 340,000 tested, 0.84% active; AID 602410; B-score at 10 µM;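 active = B-score under library mean minus 4 SD, starting fluorescence ratio at most library mean plus 5 SD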;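 note: more negative B-score means stronger inhibition of thallium flux through KCNK3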
KCNQ1 pot: human KCNQ1 channel potentiation or activation; 310,000 tested, 0.35% active; B-score at 10 µM; CHO-K1 KCNQ1, thallium flux FluxOR fluorescence; active compounds read high;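 active = fluorescence ratio B-score, a plate-corrected score, at least three library SD, with initial intensity B-score within 5 SD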
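System: Stable KCNQ1 CHO-K1 line | Incubation: 90 min dye loading and 20 min compound exposure, both at room temperature | Measure: Ratio B score | Medium: Assay buffer for compound exposure, DMSO matched across wells | Compound dosing: Single-concentration screen | Probe or stimulus: K+/Tl+ depolarizing stimulus | Measured by: Kinetic FluxOR fluorescence, 10 s baseline plus 110 s post-stimulus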
hERG rescue: shields human hERG channel from block by proarrhythmic agents; CHO-hERG, FluxOR thallium flux, dofetilide IC70 present; activation (rescue from dofetilide block), less the hit threshold, % at 10 µM; 310,000 tested, 0.51% active; AID 1511;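 active = activation above the mean of controls blocked by dofetilide plus 5 SD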;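 note: thallium influx through hERG after potassium depolarization seen as dye fluorescence rise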
KCNK9 inh conf: confirmation of human KCNK9 potassium channel inhibitors; shares compounds with KCNK9 inh; HEK293 KCNK9 cells, FluxOR thallium flux fluorescence; AID 492992; inhibition, % at 10 µM; 4,900 tested, 43% active;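 active = thallium signal inhibited by more than 5 SD of the compound-free buffer control wells, on both duplicate plates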
Kir2-1 spec: mouse Kir2.1 off-target activity of KCNK9 modulators | shares compounds with KCNK9 inh | AID 492993 | 4,900 tested, 4% active | Kir2.1 cells, FluxOR thallium flux fluorescence | inhibition, % at 10 µM;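 active = thallium signal drop more than 5 SD beyond the mean of the no-compound control wells, seen in both duplicate plates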;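 note: signal is fluorescence rise after thallium addition divided by baseline fluorescence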
KCNK9 uninduced: second check of KCNK9 modulator effects in non-induced HEK293 cells | AID 492997 | inhibition, % at 10 µM | shares compounds with KCNK9 inh | 4,900 tested, 40% active | FluxOR thallium flux;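 active = thallium signal drop beyond 5 SD of the untreated control mean, on both duplicate plates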
Of the large screens only hits and unclear results are named; the others gave an inactive call (follow-up assays come after a bar, where shown).

CCc1nnc(NC(=O)CSc2nnc(-c3ccccc3OC)n2-c2ccccc2)s1	KCNK9 inh -17 | KCNK9 inh conf 68% | Kir2-1 spec inactive | KCNK9 uninduced 32%
CCCCCCCCCCOC(=O)Cn1c(COc2ccc(Cl)cc2)[n+](C)c2ccccc21	KCNK9 inh -10.5 | KCNK9 inh conf 72.5% | Kir2-1 spec 49.5% | KCNK9 uninduced inactive
Cc1ccc(Cn2nc(C)c(C(=O)NCC(c3ccc(F)cc3)N3CCOCC3)c2Cl)cc1 (configuration not stated)	none (no result: KCNK9 inh, KCNQ1 inh, Kir21 inh, KCNQ1 pot, hERG rescue)
O=S(=O)(Nc1cc(Cl)ccc1N1CCCCC1)c1cccs1	KCNK9 inh -15 | KCNK9 inh conf 65% | Kir2-1 spec inactive | KCNK9 uninduced inactive
COc1cc(CN(C)CC2CCCN(CCc3ccccc3F)C2)cc(Cl)c1OC (configuration not stated)	Kir21 inh -4.88 | KCNK9 inh conf inactive | Kir2-1 spec inactive | KCNK9 uninduced inactive
O=C(NCCCN1CCCC1=O)C(=O)NCC1OCCCN1S(=O)(=O)c1cc(F)ccc1F (configuration not stated)	none
CCCCCCCCC/C(=N\O)c1ccccn1	KCNK9 inh -15, KCNQ1 inh 7 | KCNK9 inh conf 41% | Kir2-1 spec inactive | KCNK9 uninduced 50%
CC(C)NC(=O)COC(=O)CNC(=O)c1cc(Cl)cc([N+](=O)[O-])c1	none
CCN(CC)S(=O)(=O)c1cc(NC(=O)C(C)N2CCc3ccccc32)ccc1C (configuration not stated)	none
CCC(C)C(=O)Nc1nc(C)c(-c2csc(Nc3ccccc3OC)n2)s1 (configuration not stated)	KCNK9 inh -9.2 | KCNK9 inh conf 58% | Kir2-1 spec inactive | KCNK9 uninduced 28%
Cc1ccccc1-c1nc(CS(=O)(=O)CC(=O)NCCN2CCCC2)c(C)o1	none
COc1ccc2c(c1)/C(=N/OC(=O)c1cccs1)CCC2	KCNK9 inh -12 | KCNK9 inh conf inactive | Kir2-1 spec inactive | KCNK9 uninduced inactive
CCC(C)c1ccc(NC(=O)COc2c(F)c(F)c(C(F)(F)F)c(F)c2F)cc1 (configuration not stated)	none | KCNK9 inh conf inactive | Kir2-1 spec inactive | KCNK9 uninduced inactive
CC(C)CCn1nc(C(=O)Nc2nc3c(s2)CCCC3)c2ccccc2c1=O	KCNK9 inh -17 | KCNK9 inh conf 76% | Kir2-1 spec inactive | KCNK9 uninduced inactive
Cc1cc(NCCOCCO)n2c(nc3ccccc32)c1C#N	KCNK9 inh -14 | KCNK9 inh conf 36% | Kir2-1 spec inactive | KCNK9 uninduced inactive
COc1ccc(NC(=O)[C@@H](NS(=O)(=O)c2cccc(Cl)c2)C(C)C)cc1S(=O)(=O)N1CCOCC1	none (no result: KCNK9 inh, KCNQ1 inh, Kir21 inh, KCNQ1 pot, hERG rescue)
Cc1cc(C)c(NC(=O)COC(=O)Cc2cccs2)c(C)c1	none
COc1ccccc1NC(=O)COC(=O)Cc1c[nH]c2ccccc12	none
CC(C)(C)c1cc(-c2csc(Nc3ccccc3)[n+]2Cc2ccc(C(=O)O)cc2)cc(C(C)(C)C)c1O	KCNQ1 pot 15 | KCNK9 inh conf inactive | Kir2-1 spec inactive | KCNK9 uninduced inactive
COc1ccc(C2Nc3cc(OC)ccc3-n3cccc32)cc1 (configuration not stated)	none | KCNK9 inh conf inactive | Kir2-1 spec inactive | KCNK9 uninduced inactive
COc1cccc(OC)c1OCCCOc1c(OC)cccc1OC	none
COc1ccc(CN2CCNC(=O)C2CC(=O)NC2Cc3ccccc3C2)c(OC)c1 (configuration not stated)	none
COc1cc(CNS(=O)(=O)c2ccc3c(c2)CC(C)N3C(C)=O)cc(OC)c1OC (configuration not stated)	none
CSCCC(NC(=O)c1ccccc1)C(=O)N1CC=C(c2ccccc2)CC1 (configuration not stated)	none
